High-throughput results deposited in PubChem BioAssay by several laboratories.
Only some compounds are listed: those with a hit (about 1.3% of all), similar ones and a draw of the others.
STK33 inh: inhibitors of purified STK33 kinase, primary screen, biochemical, ADP-Glo luminescence, homogeneous, cell-free | AID 2661, 2010 | Serine/threonine-protein kinase 33 (Homo sapiens), Q9BYT3 | 320,000 compounds, 0.073% hits | MBP phosphorylation | inhibition, % at 10 µM;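 active = inhibition at or above 25%, using the most active replicate where run in duplicate; inactive = inhibition below 25%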
TAG inh: inhibitors of triacylglycerol accumulation, primary screen, cell-based, uHTS, fluorescence, H9c2; AID 651582, 2012; 230,000 compounds, 0.66% hits; H9c2 cells, Nile Red lipid (TAG) fluorescence; cells loaded with 200 µM oleic acid; inhibition, % at 12.5 µM;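 active = pattern-corrected inhibition of lipid staining of at least 50% with the nuclear-stain viability signal not falling by more than 50%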;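 also: 0% = DMSO wells and 100% = triacsin C control wells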
LANA-H2A inh: blockers of LANA interaction with H2A/H2B – biochemical, FP readout, HTS, primary screen | Protein LANA1 (Human herpesvirus 8 type P (isolate GK18)), Q9QR71 | cell-free LANA-H2A/H2B peptide, fluorescence polarization | inhibition, % (concentration not given with the values) | 320,000 compounds, 0.6% hits; in the data active = inhibition mostly above about 10%, no sharp cut-off; inactive = mostly below about 6.7%
GSK3 alpha inh: blockers of GSK3A enzyme activity – biochemical, luminescence, cell-free homogeneous, HTS, primary screen; Glycogen synthase kinase-3 alpha (Homo sapiens), P49840; GSK-3 alpha kinase, ADP-Glo luminescence, 60 min; inhibition, % at 10 µM; 320,000 compounds, 0.1% hits;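 active = more than half of replicates show inhibition above 20%; inconclusive = some but at most half of replicates above 20% inhibition; inactive = no replicate shows inhibition above 20%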;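 also: GST-tagged GSK-3 alpha with peptide substrate and 25 µM ATP; 0% = DMSO neutral wells and 100% = GW8510 positive control wells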
Lipid droplet: inhibitors of hepatocyte lipid droplet formation, primary screen, imaging, high-throughput imaging, BODIPY stain | AML12 mouse hepatocytes, oleate lipid droplets | inhibition, % at 6.5 µM | 240,000 compounds, 0.4% hits | AID 1656, 2009;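 active = lipid droplet intensity inhibited by at least 50%, with more than 500 cells counted; inconclusive = wells with under 300 cells, treated as cytotoxic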
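Test system: AML12 mouse liver cells; schedule: overnight exposure; technique: high-content imaging of BODIPY-stained droplets and DAPI nuclei; read-out: % inhibition of corrected integrated BODIPY droplet signal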
GSK3beta inhib: human GSK3beta kinase inhibitors, primary screen, biochemical, cell-free homogeneous, HTS | Glycogen synthase kinase-3 beta (Homo sapiens), P49841 | GST-GSK3beta kinase, ADP-Glo luminescence, 60 min; stronger effect = lower value | activity score (negative = inhibition), % at 10 µM | 300,000 compounds, 0.038% hits | AID 2097, 2009;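 active = more than half of replicate wells score below -50%, meaning over 50% inhibition versus plate controls; inconclusive = some replicates but at most half score below -50%; inactive = no replicate scores below -50%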;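 also: 0% = median DMSO wells and -100% = median GW8510 positive control wells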
Target sequence (P49841 whole entry, looked up): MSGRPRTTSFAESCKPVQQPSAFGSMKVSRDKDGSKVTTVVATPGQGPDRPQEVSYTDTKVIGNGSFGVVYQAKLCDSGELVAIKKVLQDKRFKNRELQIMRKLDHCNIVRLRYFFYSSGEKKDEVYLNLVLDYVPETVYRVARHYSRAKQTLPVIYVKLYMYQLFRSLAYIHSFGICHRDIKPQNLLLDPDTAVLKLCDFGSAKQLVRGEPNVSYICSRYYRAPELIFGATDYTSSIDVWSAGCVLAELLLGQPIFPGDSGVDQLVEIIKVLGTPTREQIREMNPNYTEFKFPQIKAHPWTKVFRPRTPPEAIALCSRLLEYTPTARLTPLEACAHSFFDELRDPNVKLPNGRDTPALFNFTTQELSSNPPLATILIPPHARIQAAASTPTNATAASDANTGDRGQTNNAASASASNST
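test system = GST-tagged human GSK3beta kinase, cell-free | reagent = 25 µM ATP with peptide substrate | dosing = one dose of 10 µM per compound | schedule = 60 min reaction, RT | detection = luminescent ADP-Glo measurement of ADP formed | control set = DMSO neutral wells and GW8510 at 20 µM as positive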
An asterisk follows results filed as active; ? = inconclusive; · = no result shown; + = active, no number; ! = not confirmed by another sample.

SMILES | STK33 inh | TAG inh | LANA-H2A inh | GSK3 alpha inh | Lipid droplet | GSK3beta inhib
O=[N+]([O-])c1ccc(-c2nc(C(Cl)Cl)c3ccccc3n2)cc1 | -0.2 | 111.9* | -3.2 | -2.3 | -44.2 | -0.6
O=C(O)c1ccccc1C(=O)NCc1ccccc1 | 0.2 | 11.7 | -0.2 | 2.0 | 11.5 | -0.8
COc1ccc(CCNS(=O)(=O)c2ccc3c(c2)CC(C)N3C(=O)C2CC2)cc1OC (centres undefined) | · | 16.5 | · | · | · | ·
c1cc2[nH]snc2c2nc(C3CC3)nc12 | 19.7 | · | 0.7 | 54.4* | · | -2.7
CC(=O)c1ccc(S(=O)(=O)N(C)CCCC(=O)N(C)Cc2c(F)cccc2Cl)cc1 | -2.0 | · | 57.6* | -2.1 | 7.2 | 1.1
O=C(/C=C/c1cccc([N+](=O)[O-])c1)NCCc1ccc(F)cc1 | -2.0 | · | 5.7 | -2.3 | 9.9 | -3.3
COC(=O)c1ccc(NS(=O)(=O)c2ccc3c(c2)oc(=O)n3C)cc1 | 2.7 | -6.0 | 2.1 | -10.3 | · | 3.1
COC(=O)C1(C(O)C(=O)c2ccc(C)cc2C)CCCCC1 (centres undefined) | -0.9 | -7.0 | 6.1 | -4.4 | -38.7 | -1.6
COc1cc2ncnc(NCc3ccccc3)c2cc1OC | 0.9 | -6.2 | -3.1 | -2.1 | ? | -0.9
O=C(C[C@H]1C[C@H](C(=O)N2CCCCC2)[C@@]2(CCc3ccccc3)c3[nH]c4cc(-c5ccco5)ccc4c3CCN2C1=O)NCc1cccc(C(F)(F)F)c1 | · | 57.6* | · | · | · | ·
CCOC(=O)c1ccc(NC2=CC(=O)C(=O)c3ccccc32)cc1 | 0.5 | 80.1* | -1.3 | 2.2 | · | -5.0
CC(C)(C)n1ncc2c(=O)n(CC(=O)N3CCCCCC3)cnc21 | -0.9 | 3.6 | 0.2 | -4.0 | · | 0.9
NC(CCc1ccccc1)c1csc(NC(=O)NCCc2ccccc2)n1 (centres undefined) | · | 44.6 | · | · | · | ·
CCOC(=O)C1C(=O)CC(C)(O)C(C(=O)OCC)C1/C=C/c1ccccc1 (centres undefined) | · | 0.0 | 81.5* | · | -19.0 | ·
CC(=O)c1cccc(OC(=O)C2=CC=CN3CCS(=O)(=O)N=C23)c1 | 8.7 | -5.0 | 46.9* | 14.7 | · | ·
Cc1cccc(C)c1NC(=O)CNC(=O)CCCc1c[nH]c2ccccc12 | 0.1 | 2.2 | -3.9 | -0.6 | · | 1.8
COc1ccccc1NC(=O)c1c([N+](=O)[O-])cnn1C | 0.1 | 0.0 | 15.3* | 3.7 | 12.6 | -4.0
CCOc1ccc(-c2ccc(SC)nn2)cc1 | 31.1* | 10.6 | 0.3 | 20.4 | -4.7 | -14.8
CCC(C(=O)NC(C)(C)C)N(Cc1ccc(OC)cc1)C(=O)c1snc(C(N)=O)c1N (centres undefined) | · | -5.9 | · | · | · | ·
COc1ccc(NC(=O)/C(Cl)=C(/Cl)S(=O)Cc2ccccc2)cn1 (centres undefined) | 1.2 | 95.6* | -4.2 | 2.0 | -25.3 | 3.3
C[C@]12c3[nH]c4ccccc4c3CCN1C(=O)C(CC(=O)NCc1cccc(C(F)(F)F)c1)C[C@@H]2C(=O)N1CCOCC1 (some centres undefined) | 0.7 | 0.2 | + | 1.8 | · | ·
CCCC(=O)O[C@]1(C(=O)COC(C)=O)CC[C@H]2[C@@H]3C[C@H](F)C4=CC(=O)C=C[C@]4(C)[C@@]3(F)[C@@H](O)C[C@@]21C | 0.0 | 31.8 | 21.9*! | -5.1 | -1.3 | 1.0
O=C(Nc1nc2ccccc2s1)c1ccc(OCC2CCCO2)cc1 (centres undefined) | 0.5 | · | 2.6 | -0.2 | 51.9* | -1.6
O=C(/C=C/c1ccccc1)Nc1ncn[nH]1 | 0.5 | · | 14.4* | · | · | 3.7
COC(=O)c1ccc(NC(=O)C(=O)N2CCN(C(=S)Nc3cccc(OC)c3)CC2)cc1 | -0.7 | -3.6 | 1.6 | -4.4 | -5.4 | 1.4
SMILES | STK33 inh | TAG inh | LANA-H2A inh | GSK3 alpha inh | Lipid droplet | GSK3beta inhib
Cc1ccc(-c2nnc(Nc3ccc(OCC(N)=O)cc3)c3ccccc23)cc1S(N)(=O)=O | 0.1 | · | -6.2 | -1.0 | -5.0 | -1.1
COc1ccc(OCc2cc(C(=O)N3CCN(CC4CC4)CC3)no2)c(Cl)c1 | -1.0 | · | 25.7* | -1.9 | -2.7 | 0.7
COc1ccc(-c2nn3c(-c4ccco4)nnc3s2)cc1OC | -1.0 | 4.8 | -6.0 | 0.6 | · | -3.2
O=C(COC(=O)[C@H](Cc1ccccc1)NC(=O)c1ccco1)NC(c1ccccc1)c1ccccc1 | -0.7 | 0.6 | 4.5 | -5.6 | 11.0 | -2.5
COc1ccc(S(=O)(=O)CCC(=O)N2CCN(c3ccc(C(C)=O)cc3)CC2)cc1 | -0.9 | · | 13.1* | · | -15.2 | 2.2
CN(C)CCNC(=O)C1CC(=O)N(c2ccc(F)c(Cl)c2)C1 (centres undefined) | -2.1 | · | 93.7* | 0.8 | -9.0 | 6.9
CC(C)[C@H](NC(=O)OCc1ccccc1)C(=O)OCC(=O)c1ccccc1 | -1.4 | 9.2 | -2.2 | -2.8 | · | ·
COc1ccc(OC)c(NC(=O)Cc2c(C(=O)O)n(C)c3ccccc23)c1 | -0.6 | · | -2.3 | -4.5 | · | 3.9
COC(=O)c1cc(NC(=O)c2ccccc2F)cc(C(=O)OC)c1 | 2.8 | -7.1 | 22.2* | 0.1 | 3.0 | -2.1
Cc1cc2nc(-c3ccc[nH]c3=O)[nH]c2cc1C | 23.2 | · | 4.6 | 60.7* | 21.5 | -33.2
COc1cc2ncnc(NCc3cccc(Cl)c3)c2cc1OC | 5.6 | -1.7 | 3.1 | -0.9 | 50.9* | -0.4
O=C(CCCN1C(=O)c2cccc3cccc(c23)C1=O)N1CCN(c2ccccc2)CC1 | -0.7 | · | 16.8* | 5.1 | 0.5 | 0.5
CCOC(=O)CCS(=O)(=O)c1nc(-c2ccccc2)cc(C(F)(F)F)n1 | 2.4 | 74.3* | 0.9 | -2.3 | -1.0 | -1.9
Cc1ccc(-n2c(=O)c3sccc3n(CC(=O)NC3CCCC3)c2=O)cc1 | -0.7 | · | -2.4 | 0.3 | · | 0.1
CCN1/C(=C/C(C)=O)Sc2ccc(OC)cc21 | 8.7 | -14.7 | 1.4 | 55.6* | · | -2.9
COc1ccc(-c2cc3nc(-c4ccccc4)cc(N4CCN(C(C)=O)CC4)n3n2)cc1 | · | 30.7 | · | · | · | ·
Cc1ccc(CSc2nnc(-c3cccnc3)o2)cc1 | -0.4 | -12.8 | 0.2 | · | 3.0 | -4.5
COc1cc(CN(C)c2ncnc3sccc23)ccc1OC(F)F | 0.2 | · | 16.5* | 2.8 | -19.7 | 0.5
CN(C)CCNC(=O)c1cccc2nc3c(ccc4ccccc43)nc12 | · | 50.8* | · | · | · | ·
